Cl transport mod – modulators of human KCC2 chloride dependent transport. Q9H2X9. KCC2 cells, thallium flux FluoZin-2 fluorescence. B-score of Tl+ flux slope (higher = more flux/activation; lower = inhibition) at 10 µM. 190,000 compounds, 2.2% hits;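 active means thallium flux slope and its plate-corrected score both differing from the plate sample mean at a set confidence after two filtering rounds, in either direction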;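 further: slope of fluorescence scaled to starting intensity during 10 to 20 s after thallium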
KCNK9 inh – human KCNK9 channel inhibition. Q9NPC2. HEK293 KCNK9, FluxOR thallium flux fluorescence; stronger effect = lower value. B-score at 10 µM. 310,000 compounds, 1.2% hits;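 active means ratio B-score over 3 SD below the library mean, with starting fluorescence within 5 SD of its mean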;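 further: negative B-score means less thallium flux so channel inhibition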
KCNQ1 block – inhibitors of human KCNQ1 potassium channel | B-score at 10 µM | 310,000 compounds, 1.3% hits | CHO-K1 KCNQ1, FluxOR thallium flux fluorescence; stronger effect = higher value | AID 2642;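 active means compounds whose thallium flux B-score, printed positive for inhibition, exceeds three library SD while starting fluorescence stays within three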;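 further: channel opened by potassium depolarization with thallium stimulus after 20 min compound exposure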
hERG protect – compounds protecting human hERG from proarrhythmic drug block; CHO-hERG, FluxOR thallium flux, dofetilide IC70 present; activation (rescue from dofetilide block), less the hit threshold, % at 10 µM; 310,000 compounds, 0.51% hits; AID 1511;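 active means activation above the mean of controls blocked by dofetilide plus 5 SD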;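 further: thallium influx through hERG after potassium depolarization seen as dye fluorescence rise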
Target sequence (Q12809 whole entry, looked up): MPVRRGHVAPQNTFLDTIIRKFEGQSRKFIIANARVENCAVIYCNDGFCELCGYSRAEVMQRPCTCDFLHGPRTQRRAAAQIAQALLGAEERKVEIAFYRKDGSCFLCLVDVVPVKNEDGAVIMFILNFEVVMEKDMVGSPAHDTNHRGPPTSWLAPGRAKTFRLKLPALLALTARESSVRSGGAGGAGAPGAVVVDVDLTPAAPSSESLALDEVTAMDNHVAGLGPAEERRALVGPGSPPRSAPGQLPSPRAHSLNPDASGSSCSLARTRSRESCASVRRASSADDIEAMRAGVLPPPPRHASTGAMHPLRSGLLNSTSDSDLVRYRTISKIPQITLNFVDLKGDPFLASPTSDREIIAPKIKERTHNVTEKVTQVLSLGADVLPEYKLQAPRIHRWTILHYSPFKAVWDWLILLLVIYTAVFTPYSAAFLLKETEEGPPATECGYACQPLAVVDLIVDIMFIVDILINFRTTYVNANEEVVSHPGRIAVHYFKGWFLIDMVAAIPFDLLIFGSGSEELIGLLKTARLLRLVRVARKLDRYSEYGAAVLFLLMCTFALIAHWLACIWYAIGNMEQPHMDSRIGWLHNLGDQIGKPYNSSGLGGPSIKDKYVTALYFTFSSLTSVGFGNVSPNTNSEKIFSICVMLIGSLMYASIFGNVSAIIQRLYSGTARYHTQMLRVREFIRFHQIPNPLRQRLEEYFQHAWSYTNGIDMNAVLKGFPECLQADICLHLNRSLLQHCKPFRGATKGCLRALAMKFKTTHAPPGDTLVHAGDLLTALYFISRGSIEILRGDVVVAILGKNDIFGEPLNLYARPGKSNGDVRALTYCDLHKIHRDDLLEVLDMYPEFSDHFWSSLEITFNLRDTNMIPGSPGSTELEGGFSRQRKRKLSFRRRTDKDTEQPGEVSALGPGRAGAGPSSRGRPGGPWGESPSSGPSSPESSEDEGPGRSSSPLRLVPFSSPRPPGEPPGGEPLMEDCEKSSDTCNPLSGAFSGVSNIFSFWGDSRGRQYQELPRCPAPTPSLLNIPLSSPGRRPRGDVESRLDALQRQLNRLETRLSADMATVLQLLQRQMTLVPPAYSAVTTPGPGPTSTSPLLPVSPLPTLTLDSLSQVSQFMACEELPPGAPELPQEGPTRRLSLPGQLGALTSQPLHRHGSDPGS
KCNK3 block – human KCNK3 channel inhibition, primary screen; B-score at 10 µM; 340,000 compounds, 0.84% hits; AID 602410; O14649; CHO-KCNK3 thallium flux, FluxOR fluorescence; stronger effect = lower value;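 active means B-score under library mean minus 4 SD, starting fluorescence ratio at most library mean plus 5 SD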;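 further: more negative B-score means stronger inhibition of thallium flux through KCNK3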
KCNQ1 pot – potentiates or activates the human KCNQ1 potassium channel; P51787; CHO-K1 KCNQ1, thallium flux FluxOR fluorescence; stronger effect = higher value; B-score at 10 µM; 310,000 compounds, 0.35% hits; AID 2648;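 active means fluorescence ratio B-score, a plate-corrected score, at least three library SD, with initial intensity B-score within 5 SD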
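Assay system: stable KCNQ1 CHO-K1 line; medium: assay buffer, equal DMSO in all wells; timing: 90 min dye loading and 20 min compound exposure, both at room temperature; technique: kinetic FluxOR thallium fluorescence, 10-s 1-Hz baseline, 110-s post-stimulus read; read-out basis: B score of baseline-normalized fluorescence ratio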
KCNK9 block conf – human KCNK9 inhibitor confirmation; shares compounds with KCNK9 inh; HEK293 KCNK9 cells, FluxOR thallium flux fluorescence; inhibition, % at 10 µM; 4,900 compounds, 43% hits; AID 492992;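 active means thallium signal inhibited by more than 5 SD of the compound-free buffer control wells, on both duplicate plates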
Kir2-1 spec – tests whether KCNK9 modulators also affect mouse Kir2.1; Kir2.1 cells, FluxOR thallium flux fluorescence; shares compounds with KCNK9 inh; AID 492993; 4,900 compounds, 4% hits; inhibition, % at 10 µM;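 active means thallium signal drop more than 5 SD beyond the mean of the no-compound control wells, seen in both duplicate plates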;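 further: signal is fluorescence rise after thallium addition divided by baseline fluorescence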
KCNK9 uninduced – non-induced cell nonspecific activity of KCNK9 modulators; shares compounds with KCNK9 inh; non-induced KCNK9-HEK293, FluxOR thallium flux; inhibition, % at 10 µM; 4,900 compounds, 40% hits; AID 492997;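 active means thallium signal drop beyond 5 SD of the untreated control mean, on both duplicate plates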
KCNK3 inh conf – human KCNK3 channel inhibition, confirmation assay | AID 651638 | 2,400 compounds, 99% hits | shares compounds with KCNK3 block | ratio percent of control, % at 10 µM | CHO-KCNK3 thallium flux, FluxOR fluorescence; 0% buffer, 100% carvedilol maximal block;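 active means ratio percent of control, averaged over triplicates, above buffer control mean plus 5 SD, cut at about 64% in these data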;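 further: ratio is the fluorescence rise from min to max over baseline after thallium stimulus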
KCNK3 uninduced – KCNK3 inhibitor counter-screen hit in non-induced cells; shares compounds with KCNK3 block; non-induced KCNK3 parental cells, FluxOR thallium flux; stronger effect = lower value; thallium flux ratio (lower = more inhibition) at 10 µM; 2,400 compounds, 40% hits; AID 651747;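 active means thallium flux ratio, averaged over three wells, more than 5 SD below the buffer control mean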;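 further: host cells are CHO cells without KCNK3 induction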
Large screens that a line does not name were inactive (follow-up assays come after a bar, where shown). Compounds with a hit are over-represented: about 4.1% of the library has one in this group of screens.

COc1ccc(-c2[nH]ncc2/C=N/NC(=O)c2ccncc2)c(OC)c1	none (no result: Cl transport mod)
Cc1ccc2nc(-c3cccnc3)cc(C(=O)N3CCN(c4ccc([N+](=O)[O-])cc4)CC3)c2c1	none
CCOC(=O)C(C)Sc1cc(CS(=O)(=O)c2ccccc2)nc(-c2ccccc2)n1 (stereo not drawn)	KCNK9 inh -10.3, KCNK3 block -8.76 | KCNK9 block conf 58.0% | Kir2-1 spec inactive | KCNK9 uninduced 28.0% | KCNK3 inh conf 125.0 | KCNK3 uninduced inactive
CCC(Oc1ccccc1)C(=O)Nc1ccccc1N1CCCC1 (stereo not drawn)	KCNK9 inh -11.5, KCNK3 block -12.7 (no result: Cl transport mod) | KCNK9 block conf 59.0% | Kir2-1 spec 45.0% | KCNK9 uninduced 74.0% | KCNK3 inh conf 111.0 | KCNK3 uninduced inactive
O=C(NCCn1cc(SCc2ccc(F)cc2)c2ccccc21)c1c(F)cccc1F	KCNK9 inh -13.9, KCNK3 block -9.87 | KCNK9 block conf 60.0% | Kir2-1 spec inactive | KCNK9 uninduced 31.0% | KCNK3 inh conf 94.3 | KCNK3 uninduced inactive
CCCCOc1ccc2c(C)cc(=O)oc2c1OCCCC	KCNK9 inh -25.2, KCNQ1 block 7, KCNK3 block -9.4 | KCNK9 block conf 76.0% | Kir2-1 spec inactive | KCNK9 uninduced 36.5% | KCNK3 inh conf 118.7 | KCNK3 uninduced 0.135
Cc1cccc(CN2C(=O)[C@H]3Cc4c([nH]c5ccccc45)C(C)(C)N3C2=O)c1	none (no result: Cl transport mod) | KCNK9 block conf inactive | Kir2-1 spec inactive | KCNK9 uninduced inactive
CC(=O)Nc1cccc(-c2cc(-c3c(Cl)cccc3Cl)no2)c1	KCNK9 inh -11.2, KCNK3 block -14.8 | KCNK9 block conf 53.5% | Kir2-1 spec inactive | KCNK9 uninduced 39.0% | KCNK3 inh conf 109.0 | KCNK3 uninduced 0.153
CC(C)N(Cc1nc(-c2ccc(Cl)cc2)no1)C(=O)C(c1ccccc1)c1ccccc1	KCNK9 inh -10.5, KCNK3 block -9.92 | KCNK9 block conf 55.0% | Kir2-1 spec inactive | KCNK9 uninduced 40.0% | KCNK3 inh conf 129.3 | KCNK3 uninduced 0.133
CCN(CC(=O)NCc1ccc(F)cc1)C(=O)COc1ccccc1[N+](=O)[O-]	none (no result: Cl transport mod, KCNK9 inh, KCNQ1 block, hERG protect, KCNQ1 pot)
Cc1sc(NC(=O)c2ccco2)c(CN2CCN(c3ccccc3)CC2)c1C	KCNK9 inh -9.91 | KCNK9 block conf 35.0% | Kir2-1 spec inactive | KCNK9 uninduced 35.0% | KCNK3 inh conf 112.7 | KCNK3 uninduced inactive
O=S(=O)(c1cccc2cccnc12)N1CCN(Cc2ccc3c(c2)OCO3)CC1	none (no result: Cl transport mod) | KCNK9 block conf inactive | Kir2-1 spec inactive | KCNK9 uninduced inactive
Cc1cccc(N=Nc2c(C)c(C#N)c(O)[nH]c2=O)c1	none (no result: Cl transport mod)
O=C1c2ccccc2N[C@@H]2C=CC[C@@H]2N1O	none (no result: Cl transport mod, KCNK9 inh, KCNQ1 block, hERG protect, KCNQ1 pot)
Cc1cc(C(=O)N/N=C/c2ccc(-c3cccc(Br)c3)o2)n[nH]1	KCNK9 inh -17.1, KCNK3 block -11.1 (no result: Cl transport mod) | KCNK9 block conf 44.0% | Kir2-1 spec inactive | KCNK9 uninduced inactive | KCNK3 inh conf 87.3 | KCNK3 uninduced inactive
O=C(NCc1cn(-c2ccccc2)nc1-c1ccc(F)cc1)c1cccc([N+](=O)[O-])c1	KCNK9 inh -16.7, KCNK3 block -8.8 | KCNK9 block conf 77.5% | Kir2-1 spec inactive | KCNK9 uninduced 31.0% | KCNK3 inh conf 104.0 | KCNK3 uninduced 0.14
COc1ccccc1Cn1c(-c2ccccc2OC)nc2ccccc21	KCNK9 inh -11.3, KCNK3 block -9.12 (no result: Cl transport mod) | KCNK9 block conf 25.5% | Kir2-1 spec inactive | KCNK9 uninduced 47.5% | KCNK3 inh conf 109.3 | KCNK3 uninduced inactive
Cc1ccc(O)c(C(=O)c2cnc3c(c2)COc2ccccc2-3)c1	KCNK9 inh -14.5 | KCNK9 block conf 41.0% | Kir2-1 spec inactive | KCNK9 uninduced 27.5% | KCNK3 inh conf 96.3 | KCNK3 uninduced inactive
COc1ccc(CCNC(=O)c2c(O)c3ccccc3n(C)c2=O)cc1	none (no result: Cl transport mod) | KCNK9 block conf inactive | Kir2-1 spec inactive | KCNK9 uninduced inactive
CC(C)(C)n1nnnc1C(c1ccccn1)N(Cc1ccccc1)Cc1ccc(Cl)cc1 (stereo not drawn)	KCNK9 inh -16.2, KCNK3 block -9.22 | KCNK9 block conf 59.5% | Kir2-1 spec inactive | KCNK9 uninduced 46.5% | KCNK3 inh conf 99.7 | KCNK3 uninduced 0.15
COc1ccc(S(=O)(=O)N(C)c2ccc(C(=O)Nc3c(C)n(C)n(-c4ccccc4)c3=O)cc2)cc1	none (no result: Cl transport mod)
Cc1ccc(-c2[nH]ncc2/C=C(\C#N)C(=O)NC2CCCCC2)cc1	none | KCNK9 block conf inactive | Kir2-1 spec inactive | KCNK9 uninduced inactive
O=[N+]([O-])c1cc2c(cc1/C=N/Nc1nc(N3CCCC3)nc(N3CCCC3)n1)OCO2	none | KCNK9 block conf inactive | Kir2-1 spec inactive | KCNK9 uninduced inactive
CSCc1c(C(=O)Nc2ccc3c(c2)OCO3)oc2ccccc12	KCNK9 inh -9.48, KCNK3 block -8.72 (no result: Cl transport mod) | KCNK9 block conf 39.0% | Kir2-1 spec inactive | KCNK9 uninduced 30.0% | KCNK3 inh conf 123.7 | KCNK3 uninduced 0.146
COc1ccc(NC(=S)N(CCCN2CCOCC2)C(C)c2cc3cccc(OC)c3o2)cc1 (stereo not drawn)	none
O=C(c1cc(COc2c(F)cccc2F)on1)N1CCC(c2ccccc2F)C1 (stereo not drawn)	none | KCNK9 block conf inactive | Kir2-1 spec inactive | KCNK9 uninduced inactive
CCc1ccc(NC(=O)c2sccc2-n2cccc2)cc1	KCNK9 inh -8.62, KCNK3 block -11.7 | KCNK9 block conf 59.0% | Kir2-1 spec inactive | KCNK9 uninduced 40.5% | KCNK3 inh conf 100.0 | KCNK3 uninduced 0.153
O=C(NCc1ccccc1)C12CN(Cc3ccccc3)CC1C(c1cccc([N+](=O)[O-])c1)=NO2 (stereo not drawn)	none | KCNK9 block conf inactive | Kir2-1 spec inactive | KCNK9 uninduced inactive
CN(/N=C/c1cc(Cl)ccc1O)C1=NS(=O)(=O)c2ccccc21	none (no result: Cl transport mod)
CNC(=O)Nc1cccc(-c2cc(-c3c(Cl)cccc3Cl)no2)c1	KCNK9 inh -15.1, KCNK3 block -17.2 (no result: Cl transport mod) | KCNK9 block conf 54.0% | Kir2-1 spec inactive | KCNK9 uninduced 44.0% | KCNK3 inh conf 122.3 | KCNK3 uninduced 0.157
CCN1C[C@@H]2[C@@H]3C(=O)N(C)C(=O)[C@@H]3[C@](Cc3ccccc3)(C1=O)N2C(=O)c1ccc(Cl)c(Cl)c1	none (no result: Cl transport mod, KCNK9 inh, KCNQ1 block, hERG protect, KCNQ1 pot)
CC(C)(C)n1nnnc1C(c1cccs1)N(Cc1ccccc1)Cc1ccco1 (stereo not drawn)	KCNK9 inh -18.7, KCNQ1 block 9, KCNK3 block -11.8 | KCNK9 block conf 66.0% | Kir2-1 spec inactive | KCNK9 uninduced 46.5% | KCNK3 inh conf 112.7 | KCNK3 uninduced 0.149
